Data as given in ChEMBL document CHEMBL1147676, “Synthesis and antitumor characterization of pyrazolic analogues of the marine pyrroloquinoline alkaloids: wakayin and tsitsikammamines” (J Med Chem, 2006).

Assays:
[1] = target: T1, DNA topoisomerase 1 (Homo sapiens) (UniProt P11387); assay: Inhibition of topoisomerase 1 DNA cleavage activity
T1 sequence (whole entry): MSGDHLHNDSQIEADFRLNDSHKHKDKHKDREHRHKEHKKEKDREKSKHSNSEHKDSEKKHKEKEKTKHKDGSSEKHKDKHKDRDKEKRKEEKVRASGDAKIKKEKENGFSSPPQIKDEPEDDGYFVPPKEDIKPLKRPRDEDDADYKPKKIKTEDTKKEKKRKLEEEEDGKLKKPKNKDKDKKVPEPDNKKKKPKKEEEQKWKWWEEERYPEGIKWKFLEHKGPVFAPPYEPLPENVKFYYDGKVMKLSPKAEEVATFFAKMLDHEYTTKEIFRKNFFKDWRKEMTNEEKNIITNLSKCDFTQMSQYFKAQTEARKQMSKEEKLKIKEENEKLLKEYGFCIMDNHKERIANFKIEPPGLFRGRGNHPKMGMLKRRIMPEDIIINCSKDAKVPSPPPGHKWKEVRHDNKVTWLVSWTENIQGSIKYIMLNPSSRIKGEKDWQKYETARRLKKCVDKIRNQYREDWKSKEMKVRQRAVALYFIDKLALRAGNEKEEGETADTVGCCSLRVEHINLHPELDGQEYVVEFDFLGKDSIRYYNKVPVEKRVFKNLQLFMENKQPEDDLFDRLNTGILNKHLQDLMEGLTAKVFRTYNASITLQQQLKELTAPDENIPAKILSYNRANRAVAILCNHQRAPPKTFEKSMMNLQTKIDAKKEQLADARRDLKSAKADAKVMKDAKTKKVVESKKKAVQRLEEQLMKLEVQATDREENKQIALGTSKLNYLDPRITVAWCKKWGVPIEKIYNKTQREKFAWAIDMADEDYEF
Procedure, shortened: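 Human topoisomerase I (2 units) incubated with 0.25 μg DNA I for 30 min at 37 °C with or without compound. Stopped with 1% SDS, proteinase K (50 μg/mL, 15 min, 37 °C), extracted twice with CIA, and run on 1% agarose (3.5 h, 75 V). Gel stained afterwards with ethidium bromide. Active concentration is the lowest giving complete inhibition, i.e. no relaxed or linear DNA.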

[2] = target: DNA topoisomerase II (Homo sapiens) (UniProt P11388+Q02880); assay: Inhibition of topoisomerase 2 DNA cleavage activity; type: protein assay
Procedure, shortened: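 Human topoisomerase II (4 units) incubated with 0.25 μg pRYG DNA and 0.5 mM ATP (final) for 30 min at 37 °C. Stopped with 1% SDS, proteinase K (50 μg/mL, 15 min), CIA extraction, and 1% agarose gel at 75 V for 3.5 h, then post-stained with 0.5 μg/mL ethidium bromide. Reported value is the lowest concentration abolishing relaxed or linear DNA.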

HT-29 [3] = assay: Antiproliferative activity against human HT29 cell line; type: functional, cell-based
Procedure, shortened: (§1)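 Cells grown in RPMI with 10% heat-inactivated FCS, no antibiotics, 37 °C, 5% CO2, and checked mycoplasma-free. Seeded at 2000 cells/well (HCT15, PC3, CT26, Renca) or 1000 cells/well (HT29). After 24 h, exposed for 72 h to nine concentrations from 1 nM to 10 μM in phenol-red-free medium, 0.1% DMSO final. Read by XTT/PMS reduction (4 h, 492 nm), four wells per concentration. IC50 from a four-parameter logistic fit of growth as % of DMSO control.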

CT26 [4] = assay: Antiproliferative activity against mouse CT26 cell line; type: functional, cell-based; procedure, shortened: as §1
Renca [5] = assay: Antiproliferative activity against mouse Renca cell line; type: functional, cell-based; procedure, shortened: as §1
HCT-15 [6] = assay: Antiproliferative activity against human HCT15 cell line at 10 uM; type: functional
Procedure, shortened: (§2)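 Growth inhibition at the top 10 μM concentration of a 72 h XTT/PMS proliferation assay (4 h stain, 492 nm, four wells), expressed against 0.1% DMSO control. Cells were in phenol-red-free RPMI with 10% FCS, seeded at 2000 cells/well (HCT15, PC3, CT26, Renca) or 1000 cells/well (HT29), and dosed 24 h after seeding.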

PC-3 [7] = assay: Antiproliferative activity against human PC3 cell line at 10 uM; type: functional; procedure, shortened: as §2
HT-29 [8] = assay: Antiproliferative activity against human HT29 cell line at 10 uM; type: functional; procedure, shortened: as §2
CT26 [9] = assay: Antiproliferative activity against mouse CT26 cell line at 10 uM; type: functional; procedure, shortened: as §2
Renca [10] = assay: Antiproliferative activity against mouse Renca cell line at 10 uM; type: functional; procedure, shortened: as §2
HCT-15 [11] = assay: Antiproliferative activity against human HCT15 cell line; type: functional, cell-based; procedure, shortened: as §1
PC-3 [12] = assay: Antiproliferative activity against human PC3 cell line; type: functional, cell-based; procedure, shortened: as §1

Compound | Inhibition [1] [µM] | Inhibition [2] [µM] | IC50 (HT-29 [3]) [µM] | IC50 (CT26 [4]) [µM] | IC50 (Renca [5]) [µM] | inhibition at 10 µM (HCT-15 [6]) [%] | inhibition at 10 µM (PC-3 [7]) [%] | inhibition at 10 µM (HT-29 [8]) [%] | inhibition at 10 µM (CT26 [9]) [%] | inhibition at 10 µM (Renca [10]) [%] | IC50 (HCT-15 [11]) [µM] | IC50 (PC-3 [12]) [µM]
Cn1ncc2c1C1=NCCc3c[nH]c(c31)C2=O | > 100 | 100 | 3.6 | 7 | 6.3 | 0 | 0 |  |  |  |  | 
Cc1ccc(S(=O)(=O)n2cc3c4c2C(=O)c2c(-c5ccccc5)n[nH]c2C4=NCC3)cc1 | 100 | > 100 |  |  |  | 0 | 0 | 0 | 0 | 0 |  | 
CC[C@@]1(O)C(=O)OCc2c1cc1n(c2=O)Cc2cc3ccccc3nc2-1 [CAMPTOTHECIN] |  |  | 0.03 | 0.034 | 0.304 |  |  |  |  |  | 0.018 | 0.052
Cc1ccc(S(=O)(=O)n2cc3c4c2C(=O)c2n[nH]cc2C4=NCC3)cc1 | 100 | > 100 |  |  |  | 0 | 0 | 0 | 0 | 0 |  | 
Cc1ccc(S(=O)(=O)n2cc3c4c2C(=O)c2c(cnn2C)C4=NCC3)cc1 | 300 |  | 3.1 | 5.3 | 0.14 |  |  |  |  |  | 6.5 | 4.9
O=C1c2[nH]cc3c2C(=NCC3)c2n[nH]c(-c3ccc(O)cc3)c21 | 300 | > 300 |  |  |  | 0 | 0 | 0 | 0 | 0 |  | 
O=C1c2[nH]cc3c2C(=NCC3)c2[nH]nc(-c3ccccc3)c21 | > 100 | > 100 |  |  |  |  | 0 | 47 | 0 | 0 | 2.7 | 
Cc1ccc(S(=O)(=O)n2cc3c4c2C(=O)c2[nH]nc(-c5ccccc5)c2C4=NCC3)cc1 | 300 |  |  |  |  | 0 | 0 | 0 | 0 | 0 |  | 
Cc1ccc(S(=O)(=O)n2cc3c4c2C(=O)c2[nH]nc(-c5ccc(O)cc5)c2C4=NCC3)cc1 | 30 | > 100 |  |  |  | 0 | 0 | 23 | 0 | 0 |  | 
COc1cc([C@@H]2c3cc4c(cc3[C@@H](O[C@@H]3O[C@@H]5CO[C@@H](C)O[C@H]5[C@H](O)[C@H]3O)[C@H]3COC(=O)[C@H]23)OCO4)cc(OC)c1O [ETOPOSIDE] |  | 100 | 6.6 | 0.2 | 2.9 |  |  |  |  |  | 4.5 | 7.8
O=C1c2[nH]cc3c2C(=NCC3)c2c(-c3ccccc3)n[nH]c21 | 100 | > 100 |  |  |  | 0 | 0 | 0 | 0 | 0 |  | 
Cc1ccc(S(=O)(=O)n2cc3c4c2C(=O)c2cn[nH]c2C4=NCC3)cc1 | 300 | > 300 |  |  |  | 0 | 0 | 0 | 0 | 0 |  | 
O=C1c2n[nH]c(-c3ccc(O)cc3)c2C2=NCCc3c[nH]c1c32 | > 100 | 100 |  |  |  | 0 | 0 | 0 | 0 | 0 |  | 
Cn1ncc2c1C(=O)c1[nH]cc3c1C2=NCC3 | > 100 | > 100 |  |  |  | 0 | 0 | 4 | 7 | 6 |  | 
Cc1ccc(S(=O)(=O)n2cc3c4c2C(=O)c2c(-c5ccc(O)cc5)n[nH]c2C4=NCC3)cc1 | 10 | 100 |  |  |  | 0 | 0 | 41 | 0 | 0 |  | 
Cc1ccc(S(=O)(=O)n2cc3c4c2C(=O)c2c(n[nH]c2C2(O)C(=O)N(C)c5ccccc52)C4=NCC3)cc1 (configuration not stated) | > 100 |  | 2.9 | 2.9 | 1.9 |  |  |  |  |  | 1.6 | 5.2
Cc1ccc(S(=O)(=O)n2cc3c4c2C(=O)c2cnn(C)c2C4=NCC3)cc1 | > 100 | > 100 | 1.9 | 4.9 | 4.6 |  |  |  |  |  | 5 | 5.8
O=C1c2[nH]ncc2C2=NCCc3c[nH]c1c32 | > 100 | 100 |  |  |  | 0 | 0 | 0 | 0 | 0 |  | 
O=C1c2c[nH]nc2C2=NCCc3c[nH]c1c32 | > 100 | 100 |  |  |  | 25 | 0 | 45 | 0 | 0 |  | 
